HNF4A DNA FP – change in binding of human HNF4A to DNA, primary screen, biochemical, fluorescence polarization, FITC-DNA; 1 h; Hepatocyte nuclear factor 4-alpha (Homo sapiens), P41235; actives 0.3% (n = 360,000); activity change, % at 10 µM; in the data active means activity change above about 30%, passing the limit was not always enough
Target sequence (P41235 whole entry, looked up): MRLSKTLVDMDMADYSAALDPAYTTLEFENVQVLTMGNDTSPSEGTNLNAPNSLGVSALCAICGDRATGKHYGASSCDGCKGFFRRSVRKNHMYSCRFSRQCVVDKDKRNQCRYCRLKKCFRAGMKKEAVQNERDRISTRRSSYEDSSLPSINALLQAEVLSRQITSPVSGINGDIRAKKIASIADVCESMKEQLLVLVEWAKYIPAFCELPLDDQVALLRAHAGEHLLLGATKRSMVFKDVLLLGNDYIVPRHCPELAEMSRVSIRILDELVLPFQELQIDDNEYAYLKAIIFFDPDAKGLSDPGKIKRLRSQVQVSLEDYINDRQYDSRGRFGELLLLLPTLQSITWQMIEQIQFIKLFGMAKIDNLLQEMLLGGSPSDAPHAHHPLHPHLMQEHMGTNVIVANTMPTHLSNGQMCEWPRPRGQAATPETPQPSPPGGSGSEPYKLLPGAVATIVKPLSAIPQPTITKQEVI
TPT1 inh – Candida albicans TPT1 enzyme inhibitors, primary screen, biochemical, fluorescence polarization; tRNA 2'-phosphotransferase TPT1 (Candida albicans SC5314); recombinant caTPT1, FP RNA substrate dephosphorylation; inhibition, % at 5 µM; actives 0.81% (n = 300,000);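 active means inhibition above the mean of all tested compounds plus 3 SD, set per screening campaign, cut at about 24% in these data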;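 further: plate controls were DMSO alone for no effect and ferristatin control at 100 nM for full effect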
CSN deneddyl inh – inhibitors of CSN-mediated cullin deneddylation, primary screen, biochemical, fluorescence polarization, uHTS. actives 0.38% (n = 360,000). inhibition, % at 12.5 µM. Purified CSN, SCF-Nedd8-OG deneddylation;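 active means pattern-corrected inhibition above about 35%, with an unprinted fluorescence ratio check between 0.5 and 1.5, limit read from the data, passing the limit was not always enough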;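 further: 0% = enzyme with substrate and 100% = substrate without enzyme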
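Assay system: purified human Csn5 enzyme expressed in HEK293T cells; measure: % inhibition; also added: SCFSkp2-Nedd8OG substrate at 10 nM final; technique: fluorescence polarization; times: reaction 90 min, room temperature; medium: Tris buffer pH 7.5, NaCl, DTT, Tween-20, trehalose, ovalbumin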
Myeloid diff 2 – induction of myeloid progenitor differentiation, primary screen, cell-based, flow cytometry, MLPCN library; calls only at 10 µM; ER-HoxA9 myeloid progenitors, lysozyme-GFP differentiation; AID 624256, 2012; actives 1% (n = 360,000);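 active means normalized GFP-positive differentiation at or above the plate's own cutoff, the solvent-only control mean plus 3 SD; inconclusive means no clear call, values can overlap the other calls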;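 further: cells exposed to compound for four days before flow analysis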
Rpn11 block – Rpn11 (PSMD14) deubiquitinase inhibitors, primary screen, biochemical, fluorescence polarization, uHTS | 26S proteasome non-ATPase regulatory subunit 14 (Homo sapiens), O00487 | human 26S proteasome, Ub4-pepOG fluorescence polarization; 20S core pre-blocked with epoxomicin | inhibition, % at 20 µM | actives 0.59% (n = 360,000);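 active means inhibition at 20 µM, scaled to each plate's controls, above about 33%, limit read from the data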
* = called active by the depositor; i = inactive; ? = inconclusive; / = no result shown; + = active, no number. Rows were chosen to be rich in hits. Some 2.3% of all compounds tested hit in one or more screens of this group.

SMILES	HNF4A DNA FP	TPT1 inh	CSN deneddyl inh	Myeloid diff 2	Rpn11 block
COc1ccc(N(CC(=O)Nc2cc(Cl)ccc2OC)S(=O)(=O)c2c(C)noc2C)cc1	0.7	-1.5	-2.8	+	-5.0
CCOc1[nH]n(-c2ccc(Cl)cc2)c(=O)c1C=Nc1ccc(OC)cc1	5.5	-5.2	-1.4	+	0.4
Cc1ccc(O)c(C(=O)c2cc(C#N)c(=O)n(-c3c(C)n(C)n(-c4ccccc4)c3=O)c2)c1	6.3	11.8	4.2	+	24.6
O=C(c1ccc(C(=O)N2CCCc3ccccc32)s1)N1CCCc2ccccc21	-0.5	-1.2	-5.1	i	8.1
Cc1cc(O)c(C(C)C)cc1N=Cc1ccc([N+](=O)[O-])cc1	3.0	/	-0.8	i	1.3
Cc1[nH]c2ccccc2c1C(=O)CSc1nc2cc(S(=O)(=O)N3CCCCC3)ccc2o1	4.4	6.1	100.5*	i	7.8
NC(=O)CSc1nc2ccccc2c(=O)n1-c1ccccc1	3.2	3.1	-4.7	i	0.1
C#CCOCCOCCOCCNc1nc(N2CCN(C(=O)CCCCCCCCCCNC(=O)[C@@H](CCSC)n3cc(CCO)nn3)CC2)nc(N2CCN(C(=O)CCCCCCCCCCNC(=O)[C@H]([C@@H](C)CC)n3cc(CCCCN=C(N)N)nn3)CC2)n1	211.6	-3.8	139.4*	i	87.3*
CC(C)Oc1ccc(S(=O)(=O)N2CCOCC2)cc1NC(=O)C1CCC1	5.0	-2.6	-3.0	i	2.1
Cc1c(C)c2ccc(OCC(=O)NCc3ccccn3)cc2oc1=O	2.5	-2.5	72.3*	i	-6.5
COCCNC(=O)c1sc2ncn(CC(=O)N3CCCCC3)c(=O)c2c1C	64.5*	-6.5	1.0	i	-2.4
Cc1ccc(S(=O)(=O)N2[C@@H](c3ccc(Cl)cc3)C(C(=O)OC(C)(C)C)=CC[C@H]2c2ccc(Cl)c(Cl)c2)cc1	-4.2	/	144.0*	i	5.5
O=[N+]([O-])c1ccc(N2CCc3ccccc3C2)cc1	-1.5	-0.8	2.7	i	-4.4
O=C(CN(Cc1cccs1)C(=O)CCC(=O)Nc1ccccn1)NCc1ccccc1	1.5	-1.8	-3.7	i	-6.6
CC(Oc1ccccc1)C(=O)NNC(=O)c1cccs1 (stereo unspecified)	-2.7	3.9	-1.5	+	7.6
CNC(=O)COC(=O)c1cc(SC)ccc1Cl	5.3	-0.6	5.5	+	-1.3
O=C(CCc1nnc(Cc2c[nH]c3ccccc23)o1)NCCC1CCCCO1 (stereo unspecified)	0.8	/	4.8	+	-2.9
CC1Cc2cc(-c3csc(NC(=O)Cc4ccccc4)n3)ccc2N1S(C)(=O)=O (stereo unspecified)	-0.9	-3.7	0.3	+	-1.0
CCOc1ccc(OCc2ccc(C(=O)N3CCCCC3)o2)cc1	36.1*	-4.5	-2.7	i	-0.2
Clc1ccccc1Cn1c(/C=C/c2ccco2)nc2ccccc21	18.3	15.7	35.9*	i	/
CNc1cnn(-c2ccccc2)c(=O)c1Cl	-2.6	-1.4	2.5	i	-0.9
O=C(Cc1cc(=O)[nH][nH]1)N/N=C/c1ccccc1Cl	/	0.7	/	/	/
CCNc1nc(NC(C)(C)C)nc(SCC(N)=O)n1	16.3	-3.7	-12.1	i	3.2
COc1cccc(-c2nn(C)c3sc(C(=O)N4CCOCC4)cc23)c1	-1.8	3.2	-0.3	i	-3.9
COc1ccc(-c2nnc(SCC(=O)NCc3cccs3)n2C)cc1	6.5	-2.2	-5.2	i	-2.4
SMILES	HNF4A DNA FP	TPT1 inh	CSN deneddyl inh	Myeloid diff 2	Rpn11 block
CN1CCN(c2ccc(NC(=O)c3ccc(C(F)(F)F)cc3)cn2)CC1	1.5	-0.7	-5.2	i	-1.9
O=c1cc(N2CCN(c3ccccc3)CC2)[nH]c(=O)n1Cc1ccc(F)cc1	1.6	-1.1	-1.6	+	7.6
CN1OC[C@@H]2CN(S(=O)(=O)c3cc(Cl)cc(Cl)c3)[C@H](c3ccc(-c4ccc(C#N)cc4)cc3)C[C@@H]21	0.4	/	-2.4	i	10.6
Cc1ccc(N(C)S(=O)(=O)c2ccc(-c3cc(C)no3)s2)cc1	-2.5	-3.4	3.4	?	-4.7
COc1cc(C=Nc2cccc(C)c2)c(O)c([N+](=O)[O-])c1	-2.5	4.4	-8.3	i	39.0*
COc1cc(NC(=O)[C@@H](NC(=O)N2CCn3c2nc2ccccc23)C(C)C)cc(OC)c1	0.5	1.6	2.6	+	-1.8
Cn1c(N)c(C(=O)COC(=O)CCc2ccccc2)c(=O)n(C)c1=O	-1.8	-2.2	3.8	+	1.3
